The record followed here is ChEMBL document CHEMBL1142211 (Antimicrob Agents Chemother, 2007).

Values after ≈ are worked out from the molar mass of the structure shown. Active and inactive are the calls of the source.

The subject of data set [1] is Mycobacterium tuberculosis. As to the kind of experiment: Antimicrobial activity against Mycobacterium tuberculosis H37Rv in 7H9 broth. It counts as functional. Put shortly: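 Broth microdilution against H37Rv over 256 to 0.01 mg/liter. MIC is the lowest concentration with no visible turbidity.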
Data set [2] relates to Mycobacterium tuberculosis. The experiment in a line: Antimicrobial activity against Mycobacterium tuberculosis H37Rv infected in mouse J774A.1 macrophages. The data set is classed as functional. Put shortly:
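J774A.1 macrophages were infected with H37Rv (MOI 1:8, macrophage:bacilli) and exposed to drug at 32 to 0.5 mg/liter for 3 days. Intracellular MIC is the minimal concentration giving a static effect after 3 days. Efficacy is the log10 CFU/ml reduction over the assay period.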

For data set [3], the system named is Mycobacterium tuberculosis. As to the kind of experiment: Antimicrobial activity against Mycobacterium tuberculosis […] on day 7. The data set is classed as functional. Put shortly:
(§1)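 H37Rv broth cultures were incubated with a range of drug concentrations. Viable CFU were counted by plating on Middlebrook 7H11 agar after 1, 7 and 14 days. Bactericidal effect is calculated against the initial inoculum before drug addition, as the mean of triplicates.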

Data set [4] has as its system Mycobacterium tuberculosis. As to the kind of experiment: Bactericidal activity in Mycobacterium tuberculosis H37Rv on day 1. It counts as functional, organism-based. Put shortly:
as §1

For data set [5], the system named is Mycobacterium tuberculosis. As to the kind of experiment: Bactericidal activity in Mycobacterium tuberculosis H37Rv on day 7. The data set is classed as functional. Put shortly:
as §1

The test system of data set [6] is Mycobacterium tuberculosis. As to the kind of experiment: Bactericidal activity in Mycobacterium tuberculosis H37Rv on day 14. The data set is classed as functional, organism-based. Put shortly: as §1
Data set [7] can be described thus: Cmax in BALB/c mouse at 37.5 to 2400 mg/kg, po. The conditions noted are these: in vivo. Also on record: dose 37.5-2400 mg/kg, route oral. The data set is classed as ADME, organism-based. Put shortly:
(§2)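 Uninfected mice received single ascending oral gavage doses as suspensions in 0.25% (wt/vol) carboxymethylcellulose at 10 ml/kg. Plasma was taken by retro-orbital puncture from 0.08 to 50 h after dosing, with 3 animals per time point. Drug was measured by HPLC-UV or LCMS, and parameters were derived by noncompartmental analysis.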

A short description of data set [8]: AUC(0-infinity) in BALB/c mouse at 37.5 to 2400 mg/kg, po. It counts as ADME, organism-based. Also on record: dose 37.5-2400 mg/kg, route oral. Conditions: plasma. Put shortly:
as §2

Data set [9] can be described thus: Cmax in BALB/c mouse at 6 to 400 mg/kg, po. It counts as ADME, organism-based. More on the design: dose 6-400 mg/kg, route oral. Conditions: in vivo. Put shortly:
as §2

The nature of data set [10]: AUC(0-infinity) in BALB/c mouse at 6 to 400 mg/kg, po. Conditions: plasma. The data set is classed as ADME, organism-based. More on the design: dose 6-400 mg/kg, route oral. Put shortly:
as §2

Data set [11] relates to Mus musculus. The experiment in a line: Drug level in Mycobacterium tuberculosis infected BALB/c mouse model at 38 to 19000 mg/kg, po. Conditions: in vivo. It counts as ADME, organism-based. More on the design: dose 38-19000 mg/kg, route oral.
Data set [12] concerns Mycobacterium tuberculosis. As to the kind of experiment: Reduction of Mycobacterium tuberculosis H37Rv in orally dosed BALB/c mouse lung. It counts as functional. Put shortly: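 BALB/c mice were infected by low-dose aerosol with H37Rv. Oral dosing started 4 weeks later and ran for 4 weeks (3 weeks for one agent), using fractionated regimens with 3 mice per regimen and saline controls. Lungs were homogenized 24 h after the end of treatment and plated on 7H11 agar with 10% ADC at 37°C in 5% CO2 for 3 weeks. The read-out is log10 CFU/lung.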

For another data set, the system named is Plasma. The experiment in a line: Fraction unbound ligand in mouse plasma at 0.01 to 10 mg/litre. It counts as ADME, cell-free. Put shortly:
(§3)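 Mouse plasma protein binding was measured by equilibrium dialysis across cellulose acetate membranes (12,000 to 14,000 MW cutoff). Drug was quantified by HPLC-UV or LCMS. Each concentration was run in duplicate and the mean reported.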

Data set [13] can be described thus: Half life in BALB/c mouse at 37.5 to 2400 mg/kg, po. Conditions: in vivo. It counts as ADME, organism-based. Also on record: dose 37.5-2400 mg/kg, route oral.
A short description of data set [14]: Ratio of fraction AUC in Mycobacterium tuberculosis infected BALB/c mouse to MIC in Mycobacterium tuberculosis infected BALB/c mouse model at 225 to 115000 mg/kg, po. Also on record: dose 225-115000 mg/kg, route oral. The data set is classed as ADME, organism-based. Conditions: in vivo. Put shortly:
(§4)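 Free Cmax and free AUC were derived from single-dose mouse plasma PK after conversion to unbound concentrations using each agent's binding equation, then divided by the broth MIC. Values for the fractionation regimens were estimated from the dose relationship.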

Data set [15] is described as follows: Ratio of fraction Cmax in Mycobacterium tuberculosis infected BALB/c mouse to MIC in Mycobacterium tuberculosis infected BALB/c mouse model at 225 to 115000 mg/kg, po. The conditions noted are these: in vivo. The data set is classed as ADME, organism-based. More on the design: dose 225-115000 mg/kg, route oral. Put shortly:
as §4

In data set [16] the test system is Mus musculus. The experiment in a line: Drug level in Mycobacterium tuberculosis infected BALB/c mouse model at 225 to 115000 mg/kg, po. It counts as ADME, organism-based. More on the design: dose 225-115000 mg/kg, route oral. Conditions: in vivo.
A short description of data set [17]: Toxicity in Mycobacterium tuberculosis infected BALB/c mouse model at 225 to 115000 mg/kg, po. Conditions: in vivo. It counts as organism-based. More on the design: dose 225-115000 mg/kg, route oral.
Data set [18] in a line: Fraction unbound ligand in mouse plasma at 0.01 to 50 mg/litre. The data set is classed as ADME, cell-free. Put shortly: as §3
Data set [19] in a line: Cmax in BALB/c mouse at 5 to 1000 mg/kg, po. It counts as ADME, organism-based. Also on record: dose 5-1000 mg/kg, route oral. The conditions noted are these: in vivo. Put shortly: as §2
A short description of data set [20]: AUC(0-infinity) in BALB/c mouse at 5 to 1000 mg/kg, po. The data set is classed as ADME, organism-based. More on the design: dose 5-1000 mg/kg, route oral. The conditions noted are these: plasma. Put shortly: as §2
Data set [21] in a line: Half life in BALB/c mouse at 5 to 1000 mg/kg, po. The conditions noted are these: in vivo. The data set is classed as ADME, organism-based. More on the design: dose 5-1000 mg/kg, route oral. Put shortly:
as §2

A short description of data set [22]: Ratio of fraction AUC in Mycobacterium tuberculosis infected BALB/c mouse to MIC in Mycobacterium tuberculosis infected BALB/c mouse model at 31 to 50000 mg/kg, po. The data set is classed as functional. Conditions: dose mg/kg 31-50000. Put shortly: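 Estimated from oral single-ascending-dose PK in uninfected BALB/c mice (gavage, 0.25% CMC suspension; plasma sampled 0.08–50 h, 3 mice/time point; HPLC-UV/LCMS). Total AUC0-∞ was made unbound using a protein-binding fit from mouse-plasma equilibrium dialysis, then divided by broth MIC over 576 h/24 h (SPX: 432 h/24 h). Values were interpolated from dose relationships for dose-fractionation regimens in aerosol-infected mice.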

The subject of data set [23] is Mycobacterium tuberculosis. As to the kind of experiment: Ratio of fraction Cmax in Mycobacterium tuberculosis infected BALB/c mouse to MIC in Mycobacterium tuberculosis infected BALB/c mouse model at 31 to 50000 mg/kg, po. It counts as functional. Conditions: dose mg/kg 31-50000. Put shortly:
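Unbound peak plasma level was divided by broth MIC. […] It was converted to free drug by a Boltzman fit of equilibrium-dialysis mouse plasma binding. Values for the fractionated regimens given to aerosol-infected mice were estimated from the dose–fCmax/MIC relationship.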

The test system of data set [24] is Mus musculus. As to the kind of experiment: Drug level in Mycobacterium tuberculosis infected BALB/c mouse model at 31 to 50000 mg/kg, po. More on the design: dose 31-50000 mg/kg, route oral. Conditions: in vivo. The data set is classed as ADME, organism-based.

Take `O=C(O)c1cn(C2CC2)c2cc(N3CCNCC3)c(F)cc2c1=O` [CIPROFLOXACIN]: the MIC in [1] is 0.5 mg/L (≈ 1.51 µM); in data set [2] it was 4 mg/L (≈ 12.1 µM). Also, the log10CFU/ml was determined as 3 in data set [3] and 3.2 in data set [5]. Besides, the result in data set [4] and in data set [6] was Active. Further, in data set [7], the peak level (Cmax) was 1.2 µg/mL. This molecule came in with an area under the curve AUC(0-inf) in data set [8] of 29 µg·h/mL.

For the molecule `COc1c(N2C[C@@H]3CCCN[C@@H]3C2)c(F)cc2c(=O)c(C(=O)O)cn(C3CC3)c12` [MOXIFLOXACIN], the MIC worked out at 0.5 mg/L (≈ 1.25 µM) in data set [1] and 1 mg/L (≈ 2.49 µM) in data set [2]. Also, the log10CFU/ml in [3] amounted to 3. Besides, the outcome in data set [4], in data set [5] and in data set [6] was Active. This molecule also registered a Cmax in data set [9] of 0.38 µg/mL. Besides, the AUC(0-inf) in [10] is 25 µg·h/mL. The “T>MIC” value with Mus musculus [11] amounted to 0%. The Log10 cfu in data set [12] was determined as 3.2. This molecule also registered a Fu in the data set with Plasma of 0.077.

On to `CC1COc2c(N3CCN(C)CC3)c(F)cc3c(=O)c(C(=O)O)cn1c23` (configuration not stated) [OFLOXACIN], for which the MIC in data set [1] came to 0.5 mg/L (≈ 1.38 µM); in data set [2], 2 mg/L (≈ 5.53 µM). In data set [3], this molecule returned a log10CFU/ml of 3. In addition, the outcome in data set [4], in [5] and in data set [6] was Active. The same molecule yielded a Cmax in data set [7] of 1.7 µg/mL. The AUC(0-inf) in data set [8] is 29 µg·h/mL. This molecule also had a half-life in data set [13] of 4.93 h. Also, the RatioAUC/MIC in data set [14] is given as 2. The Log10 cfu in data set [12] is reported as 1.5. Moreover, the Ratio in [15] stood at 1. Also, in the data set on Mus musculus [16], the “T>MIC” value is 0%. The LD50 in data set [17] amounted to 3000 mg/kg.

`C[C@@H]1CN(c2c(F)c(N)c3c(=O)c(C(=O)O)cn(C4CC4)c3c2F)C[C@H](C)N1` [SPARFLOXACIN]: the figures for the MIC in data set [1] and in data set [2] were 0.1 mg/L (≈ 0.255 µM) and 2 mg/L (≈ 5.1 µM), respectively. In [18], this molecule came in with a fraction unbound of 0.26. Also, the log10CFU/ml in data set [3] amounted to 3. The result in data set [4], in [5] and in [6] was Active. The molecule further came in with a Cmax in [19] of 0.75 µg/mL. For the same molecule, the AUC(0-inf) in data set [20] is 43 µg·h/mL. Further, the half-life in [21] was 9.8 h. This molecule also showed a Log10 cfu in data set [12] of 1.4. Also, the RatioAUC/MIC in data set [22] was 3. Also, in data set [23], the Ratio came out at 4. The “T>MIC” value with Mus musculus [24] amounted to 10%.
